Measurements as given in ChEMBL document CHEMBL2169744, “Discovery and optimization of potent and selective imidazopyridine and imidazopyridazine mTOR inhibitors” (Bioorg Med Chem Lett, 2012).
≈ marks a conversion by molar mass, not a printed value. One block for each compound: values may come before it. Calls of active or inactive are those of the source. No cut-off for these calls is given here.

Assays:
[1] = Oral bioavailability in rat at 1 mg/kg; type: ADME, organism-based; conditions: in vivo
[2] = Apparent permeability from basal to apical side of pig LLC-PK1 cells; type: ADME, cell-based, Sus scrofa
[3] = Efflux ratio of apparent permeability from basal to apical to apical to basal side of pig LLC-PK1 cells; type: ADME, cell-based, Sus scrofa
[4] = Solubility of the compound in 0.01 N HCl; type: physicochemical
[5] = Apparent permeability from apical to basal side of pig LLC-PK1 cells; type: ADME, cell-based, Sus scrofa
[6] = Solubility of the compound in phosphate buffered saline; type: physicochemical
[7] = Solubility of the compound in simulated intestinal fluid; type: physicochemical
[8] = Inhibition of mTORC1-mediated pS6 Ser240/244-phosphorylation in human U87MG cells; type: cell-based, U-87MG ATCC; conditions: U-87 MG
Method in brief: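 Cell assay in U87MG cells measuring phosphorylation of the mTOR substrate S6 (S240/244), n ≥ 2.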

[9] = target: Serine/threonine-protein kinase mTOR (Homo sapiens, UniProt P42345); assay: Inhibition of mTOR by LanthaScreen assay
[10] = Plasma protein binding in rat at 5 mg/kg, po; type: ADME, organism-based; parameters: dose 5 mg/kg, route oral; conditions: read-out: PPB (converted)
Rattus norvegicus [11] = assay: (§1) AUC in rat at 0.5 mg/kg, iv; type: ADME, organism-based, Plasma; parameters: dose 0.5 mg/kg, route intravenous; conditions: in vivo
[12] = Oral bioavailability in rat at 5 mg/kg; type: ADME, organism-based; conditions: in vivo
Method in brief: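 Rat oral PK at 5.0 mpk in 1% Tween 80, 2% HPMC, 97% H2O, pH 2.2 (methanesulfonic acid).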

[13] = Volume of distribution at steady state in rat at 0.5 mg/kg, iv; type: ADME, organism-based; parameters: dose 0.5 mg/kg, route intravenous; conditions: in vivo, read-out: Vdss
[14] = Half life in rat at 0.5 mg/kg, iv; type: ADME, organism-based; parameters: dose 0.5 mg/kg, route intravenous; conditions: in vivo
Rattus norvegicus [15] = assay: (§2) Clearance in rat at 0.5 mg/kg, iv; type: ADME, organism-based; parameters: dose 0.5 mg/kg, route intravenous; conditions: in vivo
[16] = Inhibition of mTORC1-mediated 4EBP1-phosphorylation in human U87 cells; type: cell-based, U-87MG ATCC; conditions: Homo sapiens, U-87 MG; read-out: IC50
[17] = target: Phosphatidylinositol 4,5-bisphosphate 3-kinase catalytic subunit alpha isoform (Homo sapiens, UniProt P42336); assay: Inhibition of PI3Kalpha by AlphaScreen assay
Sequence of Phosphatidylinositol 4,5-bisphosphate 3-kinase catalytic subunit alpha isoform (P42336 whole entry, canonical isoform): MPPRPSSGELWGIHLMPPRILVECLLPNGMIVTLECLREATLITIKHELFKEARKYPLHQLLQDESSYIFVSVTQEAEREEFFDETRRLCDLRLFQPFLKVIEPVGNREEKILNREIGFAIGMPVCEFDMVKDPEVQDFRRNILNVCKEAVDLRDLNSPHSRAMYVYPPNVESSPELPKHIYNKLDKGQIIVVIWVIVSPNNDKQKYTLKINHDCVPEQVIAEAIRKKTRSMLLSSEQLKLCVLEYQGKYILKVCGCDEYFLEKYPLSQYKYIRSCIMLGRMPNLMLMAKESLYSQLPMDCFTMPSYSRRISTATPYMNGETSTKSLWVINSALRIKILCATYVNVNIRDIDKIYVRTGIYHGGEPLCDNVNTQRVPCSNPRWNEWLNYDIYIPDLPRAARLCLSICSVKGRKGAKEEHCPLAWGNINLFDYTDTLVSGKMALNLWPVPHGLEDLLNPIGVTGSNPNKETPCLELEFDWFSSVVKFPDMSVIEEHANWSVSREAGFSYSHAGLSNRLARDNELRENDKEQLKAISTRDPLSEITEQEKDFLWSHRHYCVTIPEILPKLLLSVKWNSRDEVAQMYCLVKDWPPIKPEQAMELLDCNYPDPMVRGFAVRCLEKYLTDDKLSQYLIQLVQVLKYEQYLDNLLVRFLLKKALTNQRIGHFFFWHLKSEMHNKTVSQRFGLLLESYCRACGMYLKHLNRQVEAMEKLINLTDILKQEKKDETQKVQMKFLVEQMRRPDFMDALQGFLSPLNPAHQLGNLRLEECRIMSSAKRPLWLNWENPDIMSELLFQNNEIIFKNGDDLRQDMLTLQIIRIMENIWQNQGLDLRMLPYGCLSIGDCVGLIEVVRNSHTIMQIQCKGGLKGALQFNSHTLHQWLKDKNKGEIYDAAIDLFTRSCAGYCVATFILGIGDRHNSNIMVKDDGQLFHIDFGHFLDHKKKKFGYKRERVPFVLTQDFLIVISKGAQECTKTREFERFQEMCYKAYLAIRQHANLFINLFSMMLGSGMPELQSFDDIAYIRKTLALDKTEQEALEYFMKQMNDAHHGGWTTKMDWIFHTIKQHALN

Rattus norvegicus [18] = organism: Rattus norvegicus; assay: Unbound clearance in rat; type: ADME, organism-based; conditions: in vivo
[19] = Oral bioavailability in rat at 2 mg/kg; type: ADME, organism-based; conditions: in vivo
[20] = Clearance in rat at 0.3 mg/kg, iv; type: ADME, organism-based; parameters: dose 0.3 mg/kg, route intravenous; conditions: in vivo
Method in brief: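 Rat IV pharmacokinetics at 0.3 mpk, formulation 100% DMSO.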

[21] = Clearance in rat liver microsomes; type: ADME, Microsome; conditions: read-out: CLH
[22] = as §1; type: ADME, organism-based, Plasma; parameters: dose 0.5 mg/kg, route intravenous; conditions: plasma
[23] = Clearance in human liver microsomes; type: ADME, Microsome; conditions: read-out: CLH
Rattus norvegicus [24] = assay: Drug metabolism in po dosed Sprague-Dawley rat assessed as imidazopyridine oxidation; type: ADME, organism-based; conditions: in vivo
Rattus norvegicus [25] = assay: Drug metabolism in po dosed Sprague-Dawley rat assessed as triazine amine glucuronide derivative; type: ADME, organism-based; conditions: in vivo
Rattus norvegicus [26] = assay: Drug metabolism in po dosed Sprague-Dawley rat assessed as pyrazole glucuronide derivative; type: ADME, organism-based; conditions: in vivo
[27] = Drug excretion in iv dosed Sprague-Dawley rat urine; type: ADME, organism-based; conditions: in vivo
[28] = Drug excretion in po dosed Sprague-Dawley rat urine; type: ADME, organism-based; conditions: in vivo
[29] = as §2; type: ADME, organism-based; parameters: dose 0.5 mg/kg, route intravenous; conditions: in vivo
[30] = Antitumor activity against human U87MG cells xenografted in mouse assessed as tumor growth inhibition at 30 mg/kg, po administered BID for 2 weeks relative to vehicle-treated control; type: functional, U-87MG ATCC; conditions: U-87 MG, 336 h, read-out: TGI
Method in brief: (§3)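 Mice bearing established U87-MG tumours dosed orally with vehicle or compound at 10, 30 or 60 mg/kg QD or 30 mg/kg BID for 2 weeks. Tumour volume (mm3) tracked, mean ± SE, n = 10. TGI relative to vehicle controls; significance by repeated-measures ANOVA followed by Dunnett's test.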

[31] = Antitumor activity against human U87MG cells xenografted in mouse assessed as tumor growth inhibition at 60 mg/kg, po administered QD for 2 weeks relative to vehicle-treated control; type: functional, U-87MG ATCC; conditions: U-87 MG, 336 h, read-out: TGI; method in brief: as §3
U-87MG ATCC [32] = assay: Antitumor activity against human U87MG cells xenografted in po dosed mouse assessed as tumor growth inhibition administered BID for 2 weeks; type: functional, organism-based; method in brief: as §3
Mus musculus [33] = assay: Toxicity in mouse assessed adverse effects at 60 mg/kg, po administered QD for 7 days relative to vehicle-treated control; type: organism-based; parameters: dose 60 mg/kg, route oral; conditions: in vivo, 168 h
Method in brief: (§4)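 Seven-day tolerability study in mice, n = 5 per group. Oral dosing QD at 60 or 100 mg/kg. Body weight monitored; animals with average weight loss >20% removed from study.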

U-87MG ATCC [34] = assay: Antitumor activity against human U87MG cells xenografted in po dosed mouse assessed as tumor growth inhibition administered QD for 2 weeks; type: functional, organism-based; method in brief: as §3
Mus musculus [35] = assay: Toxicity in mouse assessed weight loss at 100 mg/kg, po administered QD for 7 days measured on day 3 relative to vehicle-treated control; type: organism-based; parameters: dose 100 mg/kg, route oral; conditions: in vivo, 168 h; method in brief: as §4
Mus musculus [36] = assay: Inhibition of mTORC1 in po dosed mouse assessed as inhibition of HGF-induced pS6-phosphorylation in liver tissue at 100 mg/kg, po measured at 24 hrs; type: functional, organism-based; parameters: dose 100 mg/kg
Method in brief: (§5)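 Time course in mouse liver: single oral dose of 100 mg/kg, sampled at 3, 6, 8 and 24 h. Inhibition of HGF-induced pAKT (S473 and T308) and pS6 in liver tissue measured against vehicle controls.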

Mus musculus [37] = assay: Inhibition of mTORC1 in po dosed mouse assessed as inhibition of HGF-induced pS6-phosphorylation in liver tissue at 100 mg/kg, po measured at >8 hrs; type: functional, organism-based; parameters: dose 100 mg/kg; method in brief: as §5
Mus musculus [38] = assay: Inhibition of PI3Kalpha in po dosed mouse assessed as inhibition of HGF-induced AKT Thr308-phosphorylation in liver tissue at 100 mg/kg, po measured at 24 hrs; type: functional, organism-based; parameters: dose 100 mg/kg; method in brief: as §5
Mus musculus [39] = assay: Inhibition of PI3Kalpha in po dosed mouse assessed as inhibition of HGF-induced AKT Thr308-phosphorylation in liver tissue at 100 mg/kg, po measured at >8 hrs; type: functional, organism-based; parameters: dose 100 mg/kg; method in brief: as §5
Mus musculus [40] = assay: Inhibition of mTORC2 in po dosed mouse assessed as inhibition of HGF-induced AKT Ser473-phosphorylation in liver tissue at 100 mg/kg, po measured at 24 hrs; type: functional, organism-based; parameters: dose 100 mg/kg; method in brief: as §5
Mus musculus [41] = assay: Inhibition of mTORC2 in po dosed mouse assessed as inhibition of HGF-induced AKT Ser473-phosphorylation in liver tissue at 100 mg/kg, po measured at >8 hrs; type: functional, organism-based; parameters: dose 100 mg/kg; method in brief: as §5
Mus musculus [42] = assay: Inhibition of PI3Kalpha in po dosed mouse assessed as inhibition of HGF-induced AKT Thr308-phosphorylation in liver tissue after 6 hrs; type: functional, organism-based
Method in brief: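 Single oral dose to mice of vehicle (50% PEG400, 1% Pluronic F68, pH 2.2 with MSA) or compound at 10, 30 or 100 mg/kg, n = 3 per dose. HGF-stimulated liver taken at 6 h; pAKT (S473, T308) and pS6RP measured in lysate by MSD assay. Plasma drug levels measured. Factorial ANOVA versus vehicle, then Dunnett's test.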

[43] = Half life in rat at 1 mg/kg, iv; type: ADME, organism-based; parameters: dose 1 mg/kg, route intravenous; conditions: in vivo
[44] = Clearance in rat at 1 mg/kg, iv; type: ADME, organism-based; parameters: dose 1 mg/kg, route intravenous; conditions: in vivo
[45] = Volume of distribution at steady state in rat at 1 mg/kg, iv; type: ADME, organism-based; parameters: dose 1 mg/kg, route intravenous; conditions: in vivo, read-out: Vdss
[46] = Inhibition of mTORC2-mediated AKT Ser473-phosphorylation in human U87 cells; type: cell-based, U-87MG ATCC; conditions: U-87 MG
Method in brief: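 Cell assay in U87 cells measuring pAKT (S473), n ≥ 2.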

[47] = target: Phosphatidylinositol 4,5-bisphosphate 3-kinase catalytic subunit beta isoform (Homo sapiens, UniProt P42338); assay: Inhibition of PI3Kbeta by AlphaScreen assay
Sequence of Phosphatidylinositol 4,5-bisphosphate 3-kinase catalytic subunit beta isoform (P42338 whole entry, canonical isoform): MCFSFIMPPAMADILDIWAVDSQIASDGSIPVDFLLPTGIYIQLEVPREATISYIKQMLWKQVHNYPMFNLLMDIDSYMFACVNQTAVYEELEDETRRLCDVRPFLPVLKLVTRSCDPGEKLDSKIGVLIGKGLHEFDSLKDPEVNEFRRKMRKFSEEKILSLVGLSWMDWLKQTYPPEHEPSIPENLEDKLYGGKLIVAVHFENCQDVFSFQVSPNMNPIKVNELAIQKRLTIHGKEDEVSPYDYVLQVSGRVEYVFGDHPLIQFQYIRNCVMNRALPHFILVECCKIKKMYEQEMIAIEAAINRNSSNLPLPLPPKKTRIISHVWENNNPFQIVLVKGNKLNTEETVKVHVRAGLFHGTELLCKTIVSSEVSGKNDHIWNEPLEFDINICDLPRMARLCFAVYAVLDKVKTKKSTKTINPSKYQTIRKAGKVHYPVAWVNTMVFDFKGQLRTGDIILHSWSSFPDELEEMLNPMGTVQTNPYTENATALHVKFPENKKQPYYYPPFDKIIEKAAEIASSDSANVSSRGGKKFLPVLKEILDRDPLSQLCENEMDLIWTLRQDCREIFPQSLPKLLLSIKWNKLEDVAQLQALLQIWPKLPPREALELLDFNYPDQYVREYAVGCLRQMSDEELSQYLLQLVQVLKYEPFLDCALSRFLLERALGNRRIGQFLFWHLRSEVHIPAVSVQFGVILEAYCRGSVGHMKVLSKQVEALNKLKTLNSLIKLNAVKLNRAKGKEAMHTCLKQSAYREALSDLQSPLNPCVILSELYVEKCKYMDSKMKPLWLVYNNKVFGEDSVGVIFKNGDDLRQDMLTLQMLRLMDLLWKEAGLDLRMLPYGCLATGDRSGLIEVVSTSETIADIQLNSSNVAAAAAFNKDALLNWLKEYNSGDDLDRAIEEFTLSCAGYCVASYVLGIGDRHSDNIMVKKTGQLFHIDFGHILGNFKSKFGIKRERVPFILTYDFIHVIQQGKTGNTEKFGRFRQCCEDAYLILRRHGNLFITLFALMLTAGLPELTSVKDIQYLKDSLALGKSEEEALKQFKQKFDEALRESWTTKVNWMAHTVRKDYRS

Mus musculus [48] = organism: Mus musculus; assay: animal or person; conditions: Liver, 6 h
Mus musculus [49] = organism: Mus musculus; assay: animal or person; conditions: Liver, 6 h; remark: listed apart in the source
[50] = Oral bioavailability in rat at 4 mg/kg; type: ADME, organism-based; conditions: in vivo

SMILES: Cc1nc(N)cc(-c2c(Nc3cc[nH]n3)nc3ccccn23)n1
CL free (Rattus norvegicus [18]): 515 mL/min/kg
bioavailability [19]: 2%
Vd [13]: 1.2 L/kg
half-life [14]: 15 min
clearance [20]: 68.3 mL/min/kg
solubility [7]: 162 µg/mL (≈ 529 µM)
IC50 [16]: 507 nM
IC50 [17]: 5840 nM
IC50 [9]: 65 nM

SMILES: Cc1nc(N)nc(-c2c(Nc3cc[nH]n3)nc3ccccn23)n1
fraction unbound [10]: 0.023
microsomal CLint [21]: 29 µL/min/mg
AUC [22]: 1.8 µM·h
microsomal CLint [23]: 24 µL/min/mg
Drug metabolism (Rattus norvegicus [24]): Active
Drug metabolism (Rattus norvegicus [25]): Active
Drug metabolism (Rattus norvegicus [26]): Active
Drug excretion [27]: Active
Drug excretion [28]: Active
bioavailability [12]: 24%
Vd [13]: 1.14 L/kg
half-life [14]: 26.4 min
clearance [29]: 30 mL/min/kg
inhibition in vivo at 30 mg/kg [30]: 84%
inhibition in vivo at 60 mg/kg [31]: 82%
TGI (U-87MG ATCC [32]): Dose-dependent effect
Activity (Mus musculus [33]): Non-toxic
TGI (U-87MG ATCC [34]): Dose-dependent effect
Activity (Mus musculus [35]): > 20%
inhibition (Mus musculus [36]): inactive
inhibition (Mus musculus [37]): Active
inhibition (Mus musculus [38]): inactive
inhibition (Mus musculus [39]): Active
inhibition (Mus musculus [40]): inactive
inhibition (Mus musculus [41]): Active
inhibition (Mus musculus [42]): Dose-dependent effect
bioavailability [1]: 24%
half-life [43]: 27 min
clearance [44]: 30 mL/min/kg
Vd [45]: 1.1 L/kg
Papp B→A [2]: 33.7 ×10⁻⁶ cm/s
efflux ratio [3]: 2.4
solubility ([4]; 0.01 N HCl, read-out: solubility): > 200 µg/mL
Papp A→B [5]: 13.8 ×10⁻⁶ cm/s
solubility [6]: 6.3 µg/mL (≈ 20.5 µM)
solubility [7]: 27 µg/mL (≈ 87.9 µM)
IC50 [8]: 69 nM
IC50 [16]: 162 nM
IC50 [46]: 19 nM
IC50 [47]: 1130 nM
IC50 [17]: 590 nM
IC50 (Mus musculus [48]): 71 nM
IC50 (Mus musculus [49]): 53 nM

SMILES: Cc1nc(Nc2ccc(N3CCOCC3)nn2)cc(-c2c(Nc3ccn[nH]3)nc3cccnn23)n1
bioavailability [50]: 7%
Vd [13]: 3.9 L/kg
half-life [14]: 95.4 min
clearance [29]: 41.7 mL/min/kg
solubility [7]: 98 µg/mL (≈ 208 µM)
IC50 [16]: 309 nM
IC50 [17]: 256 nM
IC50 [9]: 35 nM

More lines, in order of falling IC50 [9], values ahead:

bioavailability [1]: 6%
Papp B→A [2]: 35.4 ×10⁻⁶ cm/s
efflux ratio [3]: 1.7
solubility ([4]; buffer): 3.7 µg/mL (≈ 12 µM)
Papp A→B [5]: 20.3 ×10⁻⁶ cm/s
solubility [6]: 8.4 µg/mL (≈ 27.3 µM)
solubility [7]: 8.4 µg/mL (≈ 27.3 µM)
IC50 [8]: 166 nM
IC50 [9]: 23 nM
SMILES: Cc1nc(N)nc(-n2c(Nc3ccn[nH]3)nc3ccccc32)n1

fraction unbound [10]: 0.025
AUC (Rattus norvegicus [11]): 7.6 µM·h
bioavailability [12]: 38%
Vd [13]: 1.7 L/kg
half-life [14]: 168 min
CL (Rattus norvegicus [15]): 10 mL/min/kg
IC50 [16]: 230 nM
IC50 [17]: 4290 nM
IC50 [9]: 15 nM
SMILES: CC(=O)Nc1cc(-c2c(Nc3ccn(C)n3)nc3ccc(-c4cccnc4C)cn23)nc(C)n1
